Measurements published in ChEMBL document CHEMBL1142454, “Synthesis and evaluation of novel 4-amino-4,6-androstadiene-3,17-dione: an analog of formestane” (2008).

Test system: UACC-257
Assay: Antitumor activity against human UACC-257 cells assessed as reduction of cell growth at 10 uM after 48 hrs by SRB assay
Assay type: functional
Design: scale not given: the % may be the effect or the level left
Outline: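 NCI-60 one-dose primary screen at 10^-5 M final. Cells grown in RPMI 1640 with 5% FBS and 2 mM L-glutamine, plated at 5000–40,000 cells/well and preincubated 24 h at 37 °C, 5% CO2. Drug stocks in DMSO, diluted in medium with gentamicin. Exposure 48 h, then fixed in situ with TCA (10% final) for 60 min at 4 °C. Stained with 0.4% SRB in 1% acetic acid, bound dye solubilized in 10 mM trizma base, absorbance read at 515 nm. Reported as mean growth percent; negative values indicate cell kill.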

| Compound | Activity [%] |
| --- | --- |
| C[C@]12CCC(=O)C(N)=C1C=C[C@@H]1[C@@H]2CC[C@]2(C)C(=O)CC[C@@H]12.Cl | 86.69 |

Test system: SK-MEL-5
Assay: Antitumor activity against human SK-MEL-5 cells assessed as reduction of cell growth at 10 uM after 48 hrs by SRB assay
Assay type: functional
Design: scale not given: the % may be the effect or the level left
Outline: (§1)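 NCI 60-cell-line primary screen, single dose 10^-5 M (final). Cells grown in RPMI 1640 with 5% FBS and 2 mM L-glutamine, seeded at 5000–40,000 cells/well and preincubated 24 h at 37 °C, 5% CO2. Compound is dissolved in DMSO, diluted in medium with gentamicin, and exposed 48 h. Cells are fixed with 10% TCA (final) and stained with 0.4% SRB; absorbance is read at 515 nm. Readout is growth percentage.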

| Compound | Activity [%] |
| --- | --- |
| C[C@]12CCC(=O)C(N)=C1C=C[C@@H]1[C@@H]2CC[C@]2(C)C(=O)CC[C@@H]12.Cl | 69.71 |

Test system: SK-MEL-2
Assay: Antitumor activity against human SK-MEL-2 cells assessed as reduction of cell growth at 10 uM after 48 hrs by SRB assay
Assay type: functional
Design: scale not given: the % may be the effect or the level left
Outline: as §1

| Compound | Activity [%] |
| --- | --- |
| C[C@]12CCC(=O)C(N)=C1C=C[C@@H]1[C@@H]2CC[C@]2(C)C(=O)CC[C@@H]12.Cl | 74.41 |

Test system: Malme-3M
Assay: Antitumor activity against human MALME-3M cells assessed as reduction of cell growth at 10 uM after 48 hrs by SRB assay
Assay type: functional
Design: scale not given: the % may be the effect or the level left
Outline: as §1

| Compound | Activity [%] |
| --- | --- |
| C[C@]12CCC(=O)C(N)=C1C=C[C@@H]1[C@@H]2CC[C@]2(C)C(=O)CC[C@@H]12.Cl | 70.81 |

Test system: M14
Assay: Antitumor activity against human M14 cells assessed as reduction of cell growth at 10 uM after 48 hrs by SRB assay
Assay type: functional
Design: scale not given: the % may be the effect or the level left
Outline: as §1

| Compound | Activity [%] |
| --- | --- |
| C[C@]12CCC(=O)C(N)=C1C=C[C@@H]1[C@@H]2CC[C@]2(C)C(=O)CC[C@@H]12.Cl | 79.51 |

Test system: LOX IMVI
Assay: Antitumor activity against human LOXIMVI cells assessed as reduction of cell growth at 10 uM after 48 hrs by SRB assay
Assay type: functional
Design: scale not given: the % may be the effect or the level left
Outline: as §1

| Compound | Activity [%] |
| --- | --- |
| C[C@]12CCC(=O)C(N)=C1C=C[C@@H]1[C@@H]2CC[C@]2(C)C(=O)CC[C@@H]12.Cl | 60.57 |

Test system: RXF 393
Assay: Antitumor activity against human RXF 393 cells assessed as reduction of cell growth at 10 uM after 48 hrs by SRB assay
Assay type: functional
Design: scale not given: the % may be the effect or the level left
Outline: as §1

| Compound | Activity [%] |
| --- | --- |
| C[C@]12CCC(=O)C(N)=C1C=C[C@@H]1[C@@H]2CC[C@]2(C)C(=O)CC[C@@H]12.Cl | 95.21 |

Test system: CAKI-1
Assay: Antitumor activity against human Caki-1 cells assessed as reduction of cell growth at 10 uM after 48 hrs by SRB assay
Assay type: functional
Design: scale not given: the % may be the effect or the level left
Outline: as §1

| Compound | Activity [%] |
| --- | --- |
| C[C@]12CCC(=O)C(N)=C1C=C[C@@H]1[C@@H]2CC[C@]2(C)C(=O)CC[C@@H]12.Cl | 84.08 |

Test system: ACHN
Assay: Antitumor activity against human ACHN cells assessed as reduction of cell growth at 10 uM after 48 hrs by SRB assay
Assay type: functional
Design: scale not given: the % may be the effect or the level left
Outline: as §1

| Compound | Activity [%] |
| --- | --- |
| C[C@]12CCC(=O)C(N)=C1C=C[C@@H]1[C@@H]2CC[C@]2(C)C(=O)CC[C@@H]12.Cl | 88.16 |

Test system: A498
Assay: Antitumor activity against human A-498 cells assessed as reduction of cell growth at 10 uM after 48 hrs by SRB assay
Assay type: functional
Design: scale not given: the % may be the effect or the level left
Outline: as §1

| Compound | Activity [%] |
| --- | --- |
| C[C@]12CCC(=O)C(N)=C1C=C[C@@H]1[C@@H]2CC[C@]2(C)C(=O)CC[C@@H]12.Cl | 99.19 |

Test system: not listed separately
Assay: Antitumor activity against human 786-O cells assessed as reduction of cell growth at 10 uM after 48 hrs by SRB assay
Assay type: functional, 786-0
Design: scale not given: the % may be the effect or the level left
Outline: as §1

| Compound | Activity [%] |
| --- | --- |
| C[C@]12CCC(=O)C(N)=C1C=C[C@@H]1[C@@H]2CC[C@]2(C)C(=O)CC[C@@H]12.Cl | 89.28 |

Test system: MOLT-4
Assay: Antitumor activity against human MOLT-4 cells assessed as reduction of cell growth at 10 uM after 48 hrs by SRB assay
Assay type: functional
Design: scale not given: the % may be the effect or the level left
Outline: as §1

| Compound | Activity [%] |
| --- | --- |
| C[C@]12CCC(=O)C(N)=C1C=C[C@@H]1[C@@H]2CC[C@]2(C)C(=O)CC[C@@H]12.Cl | 57.2 |

Test system: K562
Assay: Antitumor activity against human K-562 cells assessed as reduction of cell growth at 10 uM after 48 hrs by SRB assay
Assay type: functional
Design: scale not given: the % may be the effect or the level left
Outline: as §1

| Compound | Activity [%] |
| --- | --- |
| C[C@]12CCC(=O)C(N)=C1C=C[C@@H]1[C@@H]2CC[C@]2(C)C(=O)CC[C@@H]12.Cl | -26.94 |

Test system: HL-60(TB)
Assay: Antitumor activity against human HL-60(TB) cells assessed as reduction of cell growth at 10 uM after 48 hrs by SRB assay
Assay type: functional
Design: scale not given: the % may be the effect or the level left
Outline: as §1

| Compound | Activity [%] |
| --- | --- |
| C[C@]12CCC(=O)C(N)=C1C=C[C@@H]1[C@@H]2CC[C@]2(C)C(=O)CC[C@@H]12.Cl | 52.53 |

Test system: CCRF-CEM
Assay: Antitumor activity against human CCRF-CEM cells assessed as reduction of cell growth at 10 uM after 48 hrs by SRB assay
Assay type: functional
Design: scale not given: the % may be the effect or the level left
Outline: as §1

| Compound | Activity [%] |
| --- | --- |
| C[C@]12CCC(=O)C(N)=C1C=C[C@@H]1[C@@H]2CC[C@]2(C)C(=O)CC[C@@H]12.Cl | 6.62 |

Test system: SK-OV-3
Assay: Antitumor activity against human SKOV3 cells assessed as reduction of cell growth at 10 uM after 48 hrs by SRB assay
Assay type: functional
Design: scale not given: the % may be the effect or the level left
Outline: as §1

| Compound | Activity [%] |
| --- | --- |
| C[C@]12CCC(=O)C(N)=C1C=C[C@@H]1[C@@H]2CC[C@]2(C)C(=O)CC[C@@H]12.Cl | 120.27 |

Test system: OVCAR-5
Assay: Antitumor activity against human OVCAR5 cells assessed as reduction of cell growth at 10 uM after 48 hrs by SRB assay
Assay type: functional
Design: scale not given: the % may be the effect or the level left
Outline: as §1

| Compound | Activity [%] |
| --- | --- |
| C[C@]12CCC(=O)C(N)=C1C=C[C@@H]1[C@@H]2CC[C@]2(C)C(=O)CC[C@@H]12.Cl | 107.69 |

Test system: OVCAR-3
Assay: Antitumor activity against human OVCAR-3 cells assessed as reduction of cell growth at 10 uM after 48 hrs by SRB assay
Assay type: functional
Design: scale not given: the % may be the effect or the level left
Outline: as §1

| Compound | Activity [%] |
| --- | --- |
| C[C@]12CCC(=O)C(N)=C1C=C[C@@H]1[C@@H]2CC[C@]2(C)C(=O)CC[C@@H]12.Cl | 64.57 |
